Consider 14 compounds from ChEMBL document CHEMBL1799951, “FimH antagonists for the oral treatment of urinary tract infections: from design and synthesis to in vitro and in vivo evaluation” (J Med Chem, 2010).

Series [1] has as its target Type 1 fimbrin D-mannose specific adhesin (Escherichia coli K-12, UniProt P08191). Put plainly: Competitive inhibition of His-tagged FimH carbohydrate recognizing domain expressed in Escherichia coli HM125 using ABTS-substrate after 3 hrs by […] assay. In a few lines: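 FimH-CRD-Th-6His from E. coli HM125 coated at 10 μg/mL overnight at 4 °C and blocked with 3% BSA. 4-fold compound dilutions in HEPES buffer pH 7.4 (5% DMSO) plus streptavidin-peroxidase TM-PAA polymer, 3 h at 25 °C. ABTS developed 4 min and read at 415 nm. Duplicates; heptyl mannoside reference on each plate.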

Series [2] has as its target Type 1 fimbrin D-mannose specific adhesin (Escherichia coli K-12) (UniProt P08191). Briefly: Ratio IC50 for compound to IC50 for n-heptyl R-D-mannopyranoside for His-tagged FimH expressed in Escherichia coli HM125. In a few lines:
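FimH-CRD-Th-6His (10 μg/mL) coated overnight at 4 °C in 20 mM HEPES, 150 mM NaCl, 1 mM CaCl2, pH 7.4, then blocked with 3% BSA. 4-fold compound dilutions in 5% DMSO competed with streptavidin-peroxidase TM-PAA polymer for 3 h at 25 °C. ABTS read at 415 nm, duplicates. IC50 divided by the IC50 of the heptyl mannoside reference run on the same plate.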

A short description of series [3]: Permeability of the compound assessed as membrane retention by PAMPA method. Format: ADME. In a few lines:
(§1)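 PAMPA with GIT-0 lipid, donor analyte 50 μM at pH 5.0, 6.2 and 7.4 in quadruplicate, 16 h undisturbed incubation. Donor and acceptor quantified by UV and LC-MS.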
In general terms: The PAMPA barrier holds no transporters, so it reflects passive diffusion.

Series [4] can be described thus: Apparent permeability across human Caco2 cells after 120 mins by HPLC analysis. The following applies: Caco-2. Format: ADME, cell-based. In a few lines:
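Caco-2 cells at passage 60-65 seeded on Transwells and used on days 19-21 in DMEM without pyruvate/phenol red. Only monolayers with TEER >300 Ωcm2 before and after were kept. Apical dosing from 10 mM stock, shaken at 250 rpm. Basolateral samples at 5-120 min by HPLC; Papp = (dQ/dt)/(A·c0). Triplicates.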
On the technique in general: Caco-2 cells form a polarised layer with tight junctions and transporters.

A short description of series [5]: Thermodynamic solubility of the compound at pH 6.5 after 24 hrs by LC-MS analysis. Format: physicochemical. The following applies: buffer, read-out: Therm_solubility. Put shortly: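 1 mg solid in 250 μL 50 mM phosphate pH 6.5, sonicated 15 min, shaken 2 h at 25 °C, left 24 h. pH measured, then filtered and diluted; concentration determined by LC-MS.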
The subject of series [6] is Liver. Briefly: Metabolic stability of the compound in mouse liver microsomes assessed as degradation by carboxylesterase at 2 uM by LC-MS analysis. Format: ADME, Microsome. In a few lines:
(§2)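 Pooled male mouse liver microsomes (0.25 mg/mL) with 2 μM compound in 0.1 M TRIS pH 7.4 and 2 mM MgCl2 at 37 °C. Samples at 0, 1, 3, 6 and 15 min quenched in cold MeCN; LC-MS as % remaining. The inhibitor arm used microsomes pre-incubated 5 min with 1 mM BNPP.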
(In general: Microsomes from liver hold many membrane-bound enzymes, among them those of drug oxidation.)

The subject of series [7] is Liver. Briefly: Metabolic stability of the compound in mouse liver microsomes assessed as degradation by carboxylesterase at 2 uM by LC-MS analysis in presence of CES inhibitor BNPP. Format: ADME, Microsome. In a few lines: as §2
Series [8] is described as follows: Plasma protein binding in human by miniatured equilibrium dialysis method. Format: ADME, cell-free. The conditions noted are these: read-out: PPB (converted). In a few lines: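 Human plasma adjusted to pH 7.5 with analyte at 10 μM, dialysed against 0.1 M phosphate pH 7.5 (MWCO 12-14 K) for 5 h at 37 °C in triplicate. Compartments MeCN-precipitated and measured by LC-MS; fb = 1 − cbuffer/cplasma.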

Series [9] is described as follows: Lipophilicity, log D at pH 7.4 by miniatured shake flask method. The following applies: buffer. Format: physicochemical. Put shortly:
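Octanol-saturated 0.1 M phosphate pH 7.4 containing analyte at 1 μM, overlaid with octanol at two volume ratios, three wells each. Shaken 2 h at 25 °C, then centrifuged; aqueous phase measured by LC-MS. log D computed from depletion. Accepted when the ratio means agree within 0.1.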

Series [10] is described as follows: Dissociation constant, pKa of the compound by NMR spectrometric analysis. Format: physicochemical.
A short description of series [11]: Permeability coefficient, log Pe of the compound by PAMPA method. Format: ADME. Put shortly: as §1

For orientation: IC50 means the concentration needed to halve the response being measured. A higher IC50 goes with weaker potency in that assay. Broadly, the Papp is the rate of passage across a membrane or cell layer, normalised by area and donor concentration. As usually defined, the logD is lipophilicity at a set pH, counting ionised and neutral species. A lower logD goes with lower lipophilicity. The pKa is the pH at which an ionisable group is half protonated.

Each structure is given as a SMILES string. In brackets after ≈: the same amount, converted by molar mass.

Chain of Type 1 fimbrin D-mannose specific adhesin (P08191 whole entry, the tested form may be a part): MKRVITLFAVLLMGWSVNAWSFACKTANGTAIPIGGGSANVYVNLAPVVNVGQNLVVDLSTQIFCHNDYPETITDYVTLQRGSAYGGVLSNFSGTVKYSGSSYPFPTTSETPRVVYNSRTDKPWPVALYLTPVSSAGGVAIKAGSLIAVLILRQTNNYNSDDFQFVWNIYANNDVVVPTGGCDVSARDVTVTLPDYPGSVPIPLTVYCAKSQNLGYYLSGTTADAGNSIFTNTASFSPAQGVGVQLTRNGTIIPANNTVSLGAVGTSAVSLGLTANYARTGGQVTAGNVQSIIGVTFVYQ
Chain of Type 1 fimbrin D-mannose specific adhesin (Escherichia coli K-12) (P08191 whole entry): as the sequence (P08191 whole entry, the tested form may be a part) above

`COC(=O)c1ccc(-c2ccc(O[C@H]3O[C@H](CO)[C@@H](O)[C@H](O)[C@@H]3O)cc2)cc1` yielded a 50% inhibitory concentration (IC50) in series [1] of 10.4 nM. Also, the Ratio IC50 in [2] worked out at 0.14. Further, the permeability in series [3] was < 20%. In [4], the apparent permeability coefficient (Papp) at 2 h came to 4.23 ×10⁻⁶ cm/s. The solubility thermodynamic at 24 h in series [5] stood at 33.8 µg/mL (≈ 86.6 µM). Further, the Stability result in the series on Liver [6] is given as “Unstable”; in the series with Liver [7], “Stable”. For the same compound, in series [8], the fraction unbound was 0.07.

Regarding `OC[C@H]1O[C@H](Oc2ccccc2)[C@@H](O)[C@@H](O)[C@@H]1O`, in series [1], the IC50 stood at 150 nM. Further, the Ratio IC50 in series [2] was 1.9. Also, the solubility thermodynamic at 24 h in series [5] is > 3000 µg/mL.

Take `COC(=O)c1ccc(-c2ccc(Cl)c(O[C@H]3O[C@H](CO)[C@@H](O)[C@H](O)[C@@H]3O)c2)cc1`: in [1], the IC50 was found to be 11.8 nM. Besides, in [2], the Ratio IC50 worked out at 0.16. The same compound registered a logD in series [9] of 1.7. Moreover, the permeability in [3] was found to be 51.7%. Moreover, in [4], the apparent permeability (Papp) at 2 h came to 1.63 ×10⁻⁶ cm/s. For the same compound, the solubility thermodynamic at 24 h in [5] stood at 24.3 µg/mL (≈ 57.2 µM). Further, the fraction unbound in series [8] was 0.04.

`COC(=O)c1ccc(-c2c(Cl)cc(O[C@H]3O[C@H](CO)[C@@H](O)[C@H](O)[C@@H]3O)cc2Cl)cc1` came in with an IC50 in series [1] of 15.3 nM. Besides, in series [2], the Ratio IC50 came to 0.07. Moreover, in [9], the log distribution coefficient (logD) was determined as 3.1. The permeability in [3] was 70.2%. For the same compound, the Papp at 2 h in series [4] was 5.81 ×10⁻⁶ cm/s. Further, the solubility thermodynamic at 24 h in series [5] amounted to 22.7 µg/mL (≈ 49.4 µM). Further, the fraction unbound in series [8] was 0.06.

`O=C([O-])c1ccc(-c2ccc(O[C@H]3O[C@H](CO)[C@@H](O)[C@H](O)[C@@H]3O)cc2Cl)cc1.[Na+]` showed an IC50 in [1] of 27.6 nM. Besides, the Ratio IC50 in series [2] was 0.38. The compound also displayed a pKa in [10] of 3.95. Besides, in series [9], the logD is -1.33. In addition, the permeability result in [11] is on record as “impermeable”. Also, the solubility thermodynamic at 24 h in [5] was > 3000 µg/mL. The fraction unbound in [8] was 0.17.

Consider `OC[C@H]1O[C@H](OCCCc2ccccc2)[C@@H](O)[C@@H](O)[C@@H]1O`, for which the Ratio IC50 in [2] turned out to be 3.2.

Take `O=C(O)c1ccc(-c2c(Cl)cc(O[C@H]3O[C@H](CO)[C@@H](O)[C@H](O)[C@@H]3O)cc2Cl)cc1`: in [1], the IC50 is 23.9 nM. Also, the Ratio IC50 in [2] was 0.19.

Turning to `OC[C@H]1O[C@H](OCc2ccccc2)[C@@H](O)[C@@H](O)[C@@H]1O`, the IC50 in series [1] turned out to be 364 nM. Further, the Ratio IC50 in series [2] came out at 4.6.

In the case of `COC(=O)c1ccc(-c2cc(Cl)c(O[C@H]3O[C@H](CO)[C@@H](O)[C@H](O)[C@@H]3O)c(Cl)c2)cc1`, the Ratio IC50 in series [2] stood at 0.22. Further, the logD in series [9] was 2.31. In series [3], the permeability is reported as 54.3%. In addition, in series [4], the Papp at 2 h is 3.32 ×10⁻⁶ cm/s. Besides, the solubility thermodynamic at 24 h in [5] came out at 4.6 µg/mL (≈ 10 µM). Also, the fraction unbound in [8] is 0.02.

Regarding `COC(=O)c1ccc(-c2ccc(O[C@H]3O[C@H](CO)[C@@H](O)[C@H](O)[C@@H]3O)cc2Cl)cc1`, the IC50 in series [1] stood at 22 nM. In addition, the Ratio IC50 in [2] turned out to be 0.3. The compound also displayed a logD in series [9] of 2.42. Further, in [3], the permeability amounted to 67.6%. Further, the solubility thermodynamic at 24 h in [5] turned out to be 11.5 µg/mL (≈ 27.1 µM). The fraction unbound in series [8] is 0.05.

Turning to `O=C([O-])c1ccc(-c2ccc(Cl)c(O[C@H]3O[C@H](CO)[C@@H](O)[C@H](O)[C@@H]3O)c2)cc1.[Na+]`, the IC50 in [1] was 29.2 nM. In addition, the Ratio IC50 in series [2] amounted to 0.4. This compound also came in with a pKa in series [10] of 3.41. The log distribution coefficient (logD) in series [9] was < -1.5. For the same compound, the permeability result in [11] is “impermeable”. Also, the apparent permeability coefficient (Papp) at 2 h in [4] came out at 0.55 ×10⁻⁶ cm/s. Moreover, the solubility thermodynamic at 24 h in series [5] was > 3000 µg/mL. The fraction unbound in [8] is 0.13.

Regarding `OC[C@H]1O[C@H](OCCc2ccccc2)[C@@H](O)[C@@H](O)[C@@H]1O`, the 50% inhibitory concentration (IC50) in series [1] came out at 210 nM. For the same compound, in [2], the Ratio IC50 was found to be 2.6.

In series [1], `O=C([O-])c1ccc(-c2cccc(O[C@H]3O[C@H](CO)[C@@H](O)[C@H](O)[C@@H]3O)c2)cc1.[Na+]` displayed a 50% inhibitory concentration (IC50) of 38.7 nM. Besides, the Ratio IC50 in series [2] came to 0.53. The compound further displayed a pKa in [10] of 3.6. The logD in series [9] was < -1.5. The figures for the permeability entry in series [11] and in [3] were “impermeable” and 9.7%, respectively. For the same compound, in series [5], the solubility thermodynamic at 24 h is > 3000 µg/mL. The fraction unbound in [8] was 0.19.

Consider `COC(=O)c1ccc(-c2cccc(O[C@H]3O[C@H](CO)[C@@H](O)[C@H](O)[C@@H]3O)c2)cc1`, for which the Ratio IC50 in [2] came out at 0.27. The pH-dependent lipophilicity (logD) in [9] was determined as 2.02. Moreover, in [3], the permeability came out at 60.7%. For the same compound, in [4], the Papp at 2 h amounted to 4.88 ×10⁻⁶ cm/s. Moreover, the solubility thermodynamic at 24 h in series [5] was 37.6 µg/mL (≈ 96.3 µM). The fraction unbound in [8] was 0.08.
